# Source: ChEMBL document CHEMBL5303300, “EUbOPEN Chemogenomics Library - Multiplex” (2023)
# Values joined by “and” are separate entries in the source; they are usually repeats but may differ in a detail not shown here. Identical values can stand only once.
# Tested on: U2OS
# Experiment: Multiplex assay against U2OS
# Assay type: toxicity, cell-based
# Conditions: human, number of replicates 2
# In short: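 Per cents of healthy-nucleus cells form the tubulin, mitochondrial-mass and membrane-permeability phenotype values. Live cells were stained at seeding with Hoechst33342, BioTracker Green Microtubule Cytoskeleton Dye, MitoTracker Red and Annexin V Alexa Fluor 680. After compound addition they were imaged on a CQ1 microscope at 37°C and 5% CO2, and CellPathfinder machine-learning gating split them into Hoechst high-intensity objects or normal cells, normal cells into healthy, pyknosed or fragmented nuclei, and pyknosed cells into mitotic or apoptotic.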
# [1] = 12 h, 1 µM, compound concentration 1 uM
# [2] = 12 h, 10 µM, compound concentration 10 uM
# [3] = 24 h, 1 µM, compound concentration 1 uM
# [4] = 24 h, 10 µM, compound concentration 10 uM
# [5] = 48 h, 1 µM, compound concentration 1 uM
# [6] = 48 h, 10 µM, compound concentration 10 uM
compound,measurement,setting,value
CS(=O)(=O)c1ccc(C(=O)Nc2cccc(COc3ccc(Br)cc3CN3CC[C@H](O)C3)c2)cc1.O=CO,Population Apoptotic (%),[1],100% and 72%
same,Population Fragmented Nuclei (%),[1],8% and 2%
same,Population Healthy Nuclei (%),[1],84% and 83%
same,Population Hoechst High Intensity Objects (%),[1],0%
same,Population Normal (%),[1],100%
same,Population Apoptotic (%),[2],100% and 70%
same,Population Healthy Nuclei (%),[2],68% and 78%
same,Population Hoechst High Intensity Objects (%),[2],0%
same,Population Normal (%),[2],100% and 99%
same,Population Apoptotic (%),[3],50%
same,Population Fragmented Nuclei (%),[3],4% and 3%
same,Population Healthy Nuclei (%),[3],85% and 86%
same,Population Hoechst High Intensity Objects (%),[3],0%
same,Population Mitotic Cells (%),[3],50% and 31%
same,Population Normal (%),[3],100% and 99%
same,Population Apoptotic (%),[4],88% and 75%
same,Population Healthy Nuclei (%),[4],58% and 73%
same,Population Hoechst High Intensity Objects (%),[4],0%
same,Population Mitotic Cells (%),[4],11% and 24%
same,Population Normal (%),[4],100%
same,Population Apoptotic (%),[5],54% and 76%
same,Population Fragmented Nuclei (%),[5],4% and 1%
same,Population Healthy Nuclei (%),[5],84% and 89%
same,Population Hoechst High Intensity Objects (%),[5],0%
same,Population Mitotic Cells (%),[5],45% and 23%
same,Population Normal (%),[5],100% and 99%
same,Population Apoptotic (%),[6],75% and 80%
same,Population Healthy Nuclei (%),[6],54% and 69%
same,Population Hoechst High Intensity Objects (%),[6],0%
same,Population Mitotic Cells (%),[6],25% and 19%
same,Population Normal (%),[6],100% and 99%
CN[C@@H]1CC[C@@H](c2ccc(Cl)c(Cl)c2)c2ccccc21.Cl,Population Apoptotic (%),[1],66% and 62%
same,Population Fragmented Nuclei (%),[1],4% and 9%
same,Population Healthy Nuclei (%),[1],82% and 78%
same,Population Hoechst High Intensity Objects (%),[1],0%
same,Population Membrane Permeable-Phenotype (%),[1],4% and 9%
same,Population Mitotic Cells (%),[1],33% and 37%
same,Population Normal (%),[1],100%
same,Population Pyknosed Nuclei (%),[1],13% and 12%
same,Population Tubulin-Different-Phenotype (%),[1],52% and 43%
same,Population Apoptotic (%),[2],83% and 60%
same,Population Healthy Nuclei (%),[2],33% and 57%
same,Population Hoechst High Intensity Objects (%),[2],0%
same,Population Membrane Permeable-Phenotype (%),[2],30%
same,Population Mitochondria Different-Phenotype (%),[2],53% and 50%
same,Population Mitotic Cells (%),[2],16% and 40%
same,Population Normal (%),[2],100%
same,Population Pyknosed Nuclei (%),[2],30% and 32%
same,Population Tubulin-Different-Phenotype (%),[2],84% and 73%
same,Population Apoptotic (%),[3],60% and 71%
same,Population Fragmented Nuclei (%),[3],1% and 7%
same,Population Healthy Nuclei (%),[3],84% and 81%
same,Population Hoechst High Intensity Objects (%),[3],0%
same,Population Membrane Permeable-Phenotype (%),[3],2% and 1%
same,Population Mitochondria Different-Phenotype (%),[3],6% and 1%
same,Population Mitotic Cells (%),[3],39% and 28%
same,Population Normal (%),[3],100%
same,Population Pyknosed Nuclei (%),[3],14% and 10%
same,Population Tubulin-Different-Phenotype (%),[3],63% and 33%
same,Population Apoptotic (%),[4],90% and 75%
same,Population Hoechst High Intensity Objects (%),[4],0%
same,Population Membrane Permeable-Phenotype (%),[4],42% and 33%
same,Population Mitochondria Different-Phenotype (%),[4],100% and 63%
same,Population Mitotic Cells (%),[4],10% and 25%
same,Population Normal (%),[4],100%
same,Population Pyknosed Nuclei (%),[4],50% and 35%
same,Population Tubulin-Different-Phenotype (%),[4],100% and 75%
same,Population Apoptotic (%),[5],85% and 52%
same,Population Fragmented Nuclei (%),[5],2%
same,Population Healthy Nuclei (%),[5],85% and 76%
same,Population Hoechst High Intensity Objects (%),[5],0%
same,Population Membrane Permeable-Phenotype (%),[5],1%
same,Population Mitochondria Different-Phenotype (%),[5],3% and 1%
same,Population Normal (%),[5],99% and 100%
same,Population Pyknosed Nuclei (%),[5],11% and 20%
same,Population Tubulin-Different-Phenotype (%),[5],72% and 37%
same,Population Apoptotic (%),[6],88% and 79%
same,Population Fragmented Nuclei (%),[6],31% and 16%
same,Population Hoechst High Intensity Objects (%),[6],0%
same,Population Membrane Permeable-Phenotype (%),[6],40% and 45%
same,Population Mitochondria Different-Phenotype (%),[6],60% and 65%
same,Population Mitotic Cells (%),[6],11% and 20%
same,Population Normal (%),[6],100%
same,Population Pyknosed Nuclei (%),[6],57% and 37%
same,Population Tubulin-Different-Phenotype (%),[6],100% and 74%
CC1(C)C(=O)N([C@H]2CCc3c(O)cccc32)c2nc(Nc3cccc(CN4CCCC4)c3)ncc21,Population Apoptotic (%),[1],50% and 79%
same,Population Healthy Nuclei (%),[1],25% and 70%
same,Population Hoechst High Intensity Objects (%),[1],0%
same,Population Membrane Permeable-Phenotype (%),[1],0% and 6%
same,Population Mitochondria Different-Phenotype (%),[1],0% and 17%
same,Population Mitotic Cells (%),[1],50% and 20%
same,Population Normal (%),[1],100%
same,Population Pyknosed Nuclei (%),[1],22%
same,Population Tubulin-Different-Phenotype (%),[1],55% and 51%
same,Population Apoptotic (%),[2],90% and 88%
same,Population Healthy Nuclei (%),[2],28% and 42%
same,Population Hoechst High Intensity Objects (%),[2],0% and 2%
same,Population Membrane Permeable-Phenotype (%),[2],62% and 26%
same,Population Mitochondria Different-Phenotype (%),[2],50% and 59%
same,Population Mitotic Cells (%),[2],9% and 11%
same,Population Normal (%),[2],100% and 97%
same,Population Pyknosed Nuclei (%),[2],39% and 49%
same,Population Tubulin-Different-Phenotype (%),[2],62% and 73%
same,Population Apoptotic (%),[3],80% and 81%
same,Population Healthy Nuclei (%),[3],25% and 59%
same,Population Hoechst High Intensity Objects (%),[3],0%
same,Population Membrane Permeable-Phenotype (%),[3],0% and 6%
same,Population Mitochondria Different-Phenotype (%),[3],0% and 16%
same,Population Mitotic Cells (%),[3],20% and 18%
same,Population Normal (%),[3],100%
same,Population Pyknosed Nuclei (%),[3],31% and 29%
same,Population Tubulin-Different-Phenotype (%),[3],62% and 42%
same,Population Apoptotic (%),[4],90% and 92%
same,Population Healthy Nuclei (%),[4],31% and 20%
same,Population Hoechst High Intensity Objects (%),[4],0% and 2%
same,Population Membrane Permeable-Phenotype (%),[4],44% and 36%
same,Population Mitochondria Different-Phenotype (%),[4],66% and 72%
same,Population Mitotic Cells (%),[4],9% and 8%
same,Population Normal (%),[4],100% and 97%
same,Population Pyknosed Nuclei (%),[4],37% and 71%
same,Population Tubulin-Different-Phenotype (%),[4],55% and 83%
same,Population Apoptotic (%),[5],91% and 94%
same,Population Hoechst High Intensity Objects (%),[5],3% and 1%
same,Population Membrane Permeable-Phenotype (%),[5],50% and 21%
same,Population Mitochondria Different-Phenotype (%),[5],0% and 22%
same,Population Mitotic Cells (%),[5],8% and 5%
same,Population Normal (%),[5],96% and 98%
same,Population Pyknosed Nuclei (%),[5],37% and 47%
same,Population Tubulin-Different-Phenotype (%),[5],50% and 51%
same,Population Apoptotic (%),[6],97% and 81%
same,Population Healthy Nuclei (%),[6],12% and 15%
same,Population Hoechst High Intensity Objects (%),[6],1% and 2%
same,Population Membrane Permeable-Phenotype (%),[6],77% and 50%
same,Population Mitochondria Different-Phenotype (%),[6],77% and 50%
same,Population Normal (%),[6],98% and 97%
same,Population Pyknosed Nuclei (%),[6],81% and 28%
same,Population Tubulin-Different-Phenotype (%),[6],81% and 83%
